Most compounds without a hit are left out; they make up all but 2.5% or so of the library.
ABHD5-PLIN5 inh: ABHD5-PLIN5 protein interaction inhibition | Q00G26+Q8WTS1 | Split G. princeps luciferase complementation, luminescence, 4 h | inhibition, % at 4 µM | 360,000 tested, 0.78% active | AID 602281;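 active = inhibition above the mean inhibition across every tested compound plus 3 SD, cut at about 22% in these data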
UHRF1 binding: blocks human UHRF1 binding to methylated DNA; 370,000 tested, 0.75% active; Q96T88; inhibition, % at 4.4 µM; UHRF1 binding to methylated oligo, TR-FRET; in the data active = inhibition above about 21%;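 also: UHRF1 SRA domain binding a hemimethylated CpG hairpin DNA probe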
Target sequence (Q96T88 whole entry, looked up, the tested form may be a part): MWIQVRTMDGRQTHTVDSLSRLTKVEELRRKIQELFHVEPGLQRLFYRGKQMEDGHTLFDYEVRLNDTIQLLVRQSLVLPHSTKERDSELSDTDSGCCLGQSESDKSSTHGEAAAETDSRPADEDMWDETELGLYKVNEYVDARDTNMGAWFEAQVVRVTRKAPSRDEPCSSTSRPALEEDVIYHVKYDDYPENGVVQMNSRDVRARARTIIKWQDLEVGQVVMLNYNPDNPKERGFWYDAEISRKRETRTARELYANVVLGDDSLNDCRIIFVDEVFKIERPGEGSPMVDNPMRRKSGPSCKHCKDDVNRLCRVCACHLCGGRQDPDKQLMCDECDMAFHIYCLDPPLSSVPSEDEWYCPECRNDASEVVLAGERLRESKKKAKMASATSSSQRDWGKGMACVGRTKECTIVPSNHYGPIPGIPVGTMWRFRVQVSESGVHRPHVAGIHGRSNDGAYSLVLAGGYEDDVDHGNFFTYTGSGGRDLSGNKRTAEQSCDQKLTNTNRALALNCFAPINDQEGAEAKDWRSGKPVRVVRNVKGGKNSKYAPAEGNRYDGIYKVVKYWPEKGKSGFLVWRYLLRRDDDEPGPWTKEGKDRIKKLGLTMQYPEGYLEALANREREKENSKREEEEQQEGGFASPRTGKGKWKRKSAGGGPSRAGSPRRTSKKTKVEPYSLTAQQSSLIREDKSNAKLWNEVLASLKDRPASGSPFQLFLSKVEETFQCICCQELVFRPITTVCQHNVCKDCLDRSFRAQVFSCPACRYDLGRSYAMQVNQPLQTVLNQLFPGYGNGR
Rin1 Abl inh: inhibitors of human Rin1-Abl protein interaction; TR-FRET Rin1/Abl binding, biochemical; inhibition, % at 7.35 µM; 360,000 tested, 0.4% active; AID 588664; in the data active = inhibition above about 5%, passing the limit was not always enough
Arrestin-AP2 inh: blocks beta-arrestin peptide binding to AP2 adaptin | FITC-arrestin peptide / GST-AP2 beads, flow cytometry; AP2 beta2 appendage carries R879A mutation | 340,000 tested, 0.31% active | inhibition, % at 10 µM;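 active = inhibition above a set limit, near 3 SD of compounds lacking own fluorescence, cut at about 54% in these data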
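System: GST-tagged AP2 beta2-adaptin appendage (R879A) on 4 µm glutathione beads / Reagent: FITC-arrestin peptide, 50 nM / Detection: HyperCyt-sampled flow cytometry, FL1 channel, ex 488/em 535 nm / Timing: 12 min plus 1 h, RT / Buffer or medium: PBS plus Tween 20 (0.05%) and BSA (0.1%)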
MBD2 DNA inh: inhibitors of human MBD2 binding to methylated oligonucleotide | Q9UBB5 | TR-FRET | inhibition, % at 4.4 µM | 370,000 tested, 0.31% active | AID 686964; in the data active = inhibition above about 13%
B2AR ag: agonists of human beta-2 adrenergic receptor inducing internalization; P07550; Am2.2-beta2AR cells, FAP receptor internalization, flow cytometry; response, % (test concentration not listed); 340,000 tested, 0.43% active;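 active = response above a set limit, near 3 SD of response in nonfluorescent compounds, cut at about 42% in these data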
ABHD5-PLIN5 conf: ABHD5-PLIN5 interaction inhibition, confirmed; shares compounds with ABHD5-PLIN5 inh; biochemical ABHD5-PLIN5 interaction, luminescence; inhibition, % at 4 µM; 2,200 tested, 67% active; AID 651612; in the data active = inhibition above about 23%
HNF4 counter: HNF4 split-luciferase signal hit, counter-screen; inhibition, % at 4 µM; shares compounds with ABHD5-PLIN5 inh; HNF4 dimerization, luminescence, biochemical; 2,200 tested, 77% active;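 active = mean inhibition across replicate wells exceeding the computed hit threshold, cut at about 13% in these data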;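 also: light from luciferase halves that rejoin when HNF4 fusion proteins dimerize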
Of the large screens only hits and unclear results are named; the others gave an inactive call (follow-up assays come after a bar, where shown).

COC(=O)C1=C(C)NC(C)=C(C(=O)OCC(C)C)C1c1ccccc1[N+](=O)[O-] (stereo not drawn)	ABHD5-PLIN5 inh 36 | ABHD5-PLIN5 conf 36 | HNF4 counter 95
Cc1csc(N=Nc2ccc(N(C)C)cc2)[n+]1[O-]	ABHD5-PLIN5 inh 29 (no result: Arrestin-AP2 inh, B2AR ag) | ABHD5-PLIN5 conf 26 | HNF4 counter 32
CC(=O)C1=C(c2cccc([N+](=O)[O-])c2)N(C(C)=O)n2c(C)nnc2S1	ABHD5-PLIN5 inh 61 | ABHD5-PLIN5 conf 82 | HNF4 counter 47
NC(=O)COc1ccc(C(=O)/C=C2/C(=O)Nc3ccccc32)cc1	ABHD5-PLIN5 inh 54 | ABHD5-PLIN5 conf 55 | HNF4 counter 89
CN(C)CCCNC(=O)/C(=C/c1ccc(-c2ccc([N+](=O)[O-])cc2)o1)NC(=O)c1ccccc1	none
O=C(O)C(Cc1ccccc1)N1C(=O)C=CC1=O (stereo not drawn)	ABHD5-PLIN5 inh 75 (no result: Arrestin-AP2 inh, B2AR ag) | ABHD5-PLIN5 conf 67 | HNF4 counter 107
COC(=O)CN1C(=O)[C@@H]2[C@H](C1=O)[C@@H]1CC(C(=O)OC)=C[C@@H](C(=O)OC)[C@@H]3C1=C(C(=O)[C@]3(C)NC(=O)c1ccccc1)[C@@H]2C	none
CCN(CC)CCC(C)OC(c1ccccc1)c1ccccc1 (stereo not drawn)	ABHD5-PLIN5 inh 24 | ABHD5-PLIN5 conf 77 | HNF4 counter 31
Cn1c(=O)[nH]c(=O)c2c1nc([N+](=O)[O-])n2Cc1ccccc1	ABHD5-PLIN5 inh 24, B2AR ag 67 | ABHD5-PLIN5 conf 62 | HNF4 counter 59
CCOC(=O)C1=C(COC(=O)CNC(=O)c2ccc(C)cc2)NC(=O)NC1C (stereo not drawn)	none
CC(=O)c1c(C)oc2ccc(NS(=O)(=O)c3ccc(C)cc3)cc12	none
CCOc1ccccc1/C=C/c1nc2ccccc2[nH]c1=O	ABHD5-PLIN5 inh 27 | ABHD5-PLIN5 conf 50 | HNF4 counter 46
O=C(/C=C/c1ccco1)N1CCc2ccccc21	none
Cc1ccc(S(=O)(=O)N2C[C@H]3n4c(=O)ccc(=O)n4C[C@H](OC(=O)NCc4ccccc4F)[C@@]3(O)C2)cc1	ABHD5-PLIN5 inh 25 (no result: Arrestin-AP2 inh, B2AR ag) | ABHD5-PLIN5 conf 49 | HNF4 counter 42
CC1CC(C)CN(C(=O)c2ccc(-c3ccc([N+](=O)[O-])cc3)o2)C1 (stereo not drawn)	ABHD5-PLIN5 inh 28 | ABHD5-PLIN5 conf inactive | HNF4 counter inactive
COc1ccc2cc(CN(Cc3ccco3)Cc3nnnn3C3CCCCC3)c(=O)[nH]c2c1	none
COC(=O)[C@]12C[C@H](CC(=O)NCc3cccs3)C(=O)N(CCc3ccc(OC)c(OC)c3)C1=C[C@H](COCc1ccccc1)O[C@@H]2C	none (no result: ABHD5-PLIN5 inh, Rin1 Abl inh, Arrestin-AP2 inh, B2AR ag)
O=Cc1s/c(=N\S(=O)(=O)c2ccccc2)n(CCCCl)c1Cl	ABHD5-PLIN5 inh 37, B2AR ag 104 | ABHD5-PLIN5 conf 69 | HNF4 counter 107
CCOc1ccc(-c2nc(CSCC(=O)NC3CCC3)c(C)o2)cc1	none (no result: ABHD5-PLIN5 inh, Rin1 Abl inh, Arrestin-AP2 inh, B2AR ag)
CC(C)(C)NC(=O)C(c1cccc2ccccc12)n1c(=O)c(-c2ccco2)nc2ccccc21 (stereo not drawn)	ABHD5-PLIN5 inh 67 (no result: Rin1 Abl inh, Arrestin-AP2 inh, B2AR ag) | ABHD5-PLIN5 conf 69 | HNF4 counter 13
COC(=O)[C@]12C[C@H](CC(=O)NCCCN3CCCC3=O)C(=O)N(CCc3ccc(OC)c(OC)c3)C1=C[C@H](C1CCCC1)O[C@@H]2C	none (no result: ABHD5-PLIN5 inh, Rin1 Abl inh, Arrestin-AP2 inh, B2AR ag)
CCOC(=O)C(=Cc1cc(=O)c(OC)co1)C(=O)OCC	ABHD5-PLIN5 inh 24 | ABHD5-PLIN5 conf 76 | HNF4 counter 90
O=C(O)c1ccc2c(c1)C1C=CCC1C(c1ccncc1)N2 (stereo not drawn)	none
CC1=NNC(=O)/C1=C\c1cn(-c2ccccc2)nc1-c1cccs1	ABHD5-PLIN5 inh 37, B2AR ag 106 | ABHD5-PLIN5 conf 100 | HNF4 counter 102
C[C@H]1[C@H](N)CC[C@@]23CCCN2C(=O)CCC[C@@H]13	none (no result: ABHD5-PLIN5 inh, Rin1 Abl inh, Arrestin-AP2 inh, B2AR ag)
CCCC(=O)OC12CCCN(C1)/C(=C/c1ccccc1)C2 (stereo not drawn)	none (no result: ABHD5-PLIN5 inh, Rin1 Abl inh, Arrestin-AP2 inh, B2AR ag)
Nc1cccc2nsnc12	none
Cc1ccc(CNC(=O)CCc2nnc(Cc3ccc(-c4ccccc4)cc3)o2)o1	ABHD5-PLIN5 inh 28 | ABHD5-PLIN5 conf inactive | HNF4 counter inactive
CC[C@@H](CCCCCC#N)CCC(=O)N(c1ccccc1)c1ccccc1	none (no result: ABHD5-PLIN5 inh, Rin1 Abl inh, Arrestin-AP2 inh, B2AR ag)
COC(=O)C1CN(Cc2ccc(C)cc2)CCS(=O)(=O)N1Cc1cn(Cc2ccc(OC)cc2)nn1 (stereo not drawn)	none (no result: ABHD5-PLIN5 inh, Rin1 Abl inh, Arrestin-AP2 inh, B2AR ag)
CCOc1ccc(-n2c(COc3ccc(C)cc3)nnc2SCC(=O)Nc2ccc(F)c(F)c2)cc1	none (no result: ABHD5-PLIN5 inh, Rin1 Abl inh, Arrestin-AP2 inh, B2AR ag)

Source: PubChem BioAssay (several laboratories)
